32 compounds from ChEMBL document CHEMBL4118079, “Discovery of novel naphthoquinone derivatives as inhibitors of the tumor cell specific M2 isoform of pyruvate kinase” (Eur J Med Chem, 2017) can be followed below.

pIC50: −log10 of the molar value.

Data set [1] relates to NCI-H1299. The experiment in a line: Antiproliferative activity against human NCI-H1299 cells after 48 hrs by MTS assay. Format: functional, cell-based. Particulars: NCI-H1299, 48 h. In a few lines: (§1)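 Cells kept in RPMI 1640 with 9% FBS at 37°C, 5% CO2. 5000 cells/well seeded, left 12 h, then exposed to a range of compound concentrations or DMSO (negative control) for 48 h. MTS added, 3 h at 37°C, absorbance read at 490 nm. IC50 ± SD.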

In data set [2] the target is T1, Pyruvate kinase PKM (Homo sapiens, UniProt P14618). The experiment in a line: Inhibition of recombinant human N-terminal His-tagged PKM2 expressed in Escherichia coli BL21 preincubated for 15 mins followed by PEP/NADH addition measured at 30 secs interval for 3 to 6 mins by fluorescent PK-LDH assay. In a few lines: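 Human PKM2 with an N-terminal His tag, expressed in E. coli BL21 and Ni-agarose purified. Enzyme and compound preincubated 15 min in 50 mM Tris–HCl pH 7.5, 10 mM KCl, 5 mM MgCl2. NADH fluorescence read kinetically every 30 s for 3–6 min. IC50.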

The test system of another data set is HCT-116. The data set is described as follows: Antiproliferative activity against human HCT116 cells after 48 hrs by MTS assay. Format: functional, cell-based. The settings on record: HCT-116, 48 h. In short, it runs like this: as §1
A further data set concerns HeLa. The experiment in a line: Antiproliferative activity against human HeLa cells after 48 hrs by MTS assay. In kind it is functional, cell-based. In a few lines: as §1
A general note: Formazan colour is commonly taken as a measure of viable cells.

Another data set deals with BEAS-2B. The experiment in a line: Cytotoxicity against human BEAS2B cells assessed as reduction in cell viability after 48 hrs by MTS assay. Format: cell-based. In short, it runs like this:
as §1

Data set [3] concerns NCI-H1299. The data set is described as follows: Antiproliferative activity against human NCI-H1299 cells after 48 hrs in presence of PKM2 activator FBP by MTS assay. In kind it is functional, cell-based. The settings on record: NCI-H1299, 48 h. In a few lines: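 H1299 cells in RPMI 1640 with 9% FBS at 37°C, 5% CO2. 5000 cells/well, 12 h attachment, then 48 h treatment at graded concentrations with FBP (100 µM) added. MTS read-out (3 h, 37°C, A490). IC50 ± SD.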

Data set [4] can be described thus: Selectivity index, ratio of IC50 for human BEAS2B cells to IC50 for human NCI-H1299 cells. Format: toxicity. The settings on record: BEAS2B cells and NCI-H1299 cells, read-out: Ratio IC50.
Another data set deals with Pyruvate kinase PKLR (Homo sapiens, UniProt P30613). The experiment in a line: Inhibition of recombinant human N-terminal His-tagged PKL expressed in Escherichia coli preincubated for 15 mins followed by PEP/NADH addition measured at 30 secs interval for 3 to 6 mins by fluorescent PK-LDH assay.
For data set [5], the species on record is Homo sapiens. The data set is described as follows: Selectivity ratio of IC50 for recombinant human N-terminal His-tagged PKM1 expressed in Escherichia coli BL21 to IC50 for recombinant human N-terminal His-tagged PKM2 expressed in Escherichia coli BL21.
Data set [6] deals with T1, Pyruvate kinase PKM. The experiment in a line: Inhibition of recombinant human N-terminal His-tagged PKM1 expressed in Escherichia coli BL21 preincubated for 15 mins followed by PEP/NADH addition measured at 30 secs interval for 3 to 6 mins by fluorescent PK-LDH assay. In a few lines:
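Human PKM1 with an N-terminal His tag, expressed in E. coli BL21 and Ni-agarose purified. Activity measured by PK–LDH coupling, with pyruvate formation tracked as NADH depletion by fluorescence in kinetic mode. IC50.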
Target sequence in this assay (P14618 whole entry): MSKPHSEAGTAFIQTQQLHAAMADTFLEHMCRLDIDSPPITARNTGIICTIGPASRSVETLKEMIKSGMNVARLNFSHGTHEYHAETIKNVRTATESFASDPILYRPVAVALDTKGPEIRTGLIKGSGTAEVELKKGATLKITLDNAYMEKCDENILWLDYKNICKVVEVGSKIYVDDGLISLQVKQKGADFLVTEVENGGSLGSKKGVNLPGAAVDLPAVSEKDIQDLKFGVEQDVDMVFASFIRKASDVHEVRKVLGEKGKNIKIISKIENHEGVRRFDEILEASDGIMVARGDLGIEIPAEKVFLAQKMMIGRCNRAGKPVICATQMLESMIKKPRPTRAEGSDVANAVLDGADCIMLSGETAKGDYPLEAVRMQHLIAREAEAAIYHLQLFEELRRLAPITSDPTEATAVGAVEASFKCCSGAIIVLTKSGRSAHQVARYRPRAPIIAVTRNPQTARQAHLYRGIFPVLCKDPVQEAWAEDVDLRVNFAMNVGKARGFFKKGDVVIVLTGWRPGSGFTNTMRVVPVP

The species entered for data set [7] is Homo sapiens. The experiment in a line: Selectivity ratio of IC50 for recombinant human N-terminal His-tagged PKL expressed in Escherichia coli to IC50 for recombinant human N-terminal His-tagged PKM2 expressed in Escherichia coli BL21.

Chain of Pyruvate kinase PKLR (P30613 whole entry): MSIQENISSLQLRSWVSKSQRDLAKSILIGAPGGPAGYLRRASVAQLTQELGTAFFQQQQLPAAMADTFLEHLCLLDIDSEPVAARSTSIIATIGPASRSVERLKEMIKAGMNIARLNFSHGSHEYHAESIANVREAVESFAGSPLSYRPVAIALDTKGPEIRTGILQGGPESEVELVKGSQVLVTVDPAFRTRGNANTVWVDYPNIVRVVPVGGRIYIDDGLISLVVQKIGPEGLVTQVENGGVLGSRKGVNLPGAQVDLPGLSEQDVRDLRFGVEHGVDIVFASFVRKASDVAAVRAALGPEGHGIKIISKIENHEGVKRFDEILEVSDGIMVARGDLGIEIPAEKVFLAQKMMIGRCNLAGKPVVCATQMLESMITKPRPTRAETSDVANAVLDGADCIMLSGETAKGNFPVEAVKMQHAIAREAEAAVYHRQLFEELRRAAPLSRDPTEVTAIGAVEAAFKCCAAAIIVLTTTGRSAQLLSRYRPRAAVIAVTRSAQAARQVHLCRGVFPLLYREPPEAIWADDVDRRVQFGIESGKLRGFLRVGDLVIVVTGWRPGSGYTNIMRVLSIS

One may read the pIC50 as the negative decadic logarithm of the IC50, by convention in mol/L. Regarding `CC1=C(SC(=S)N2CCCCC2)C(=O)c2ccccc2C1=O`, the pIC50 was 4.99 in the data set on NCI-H1299 [1], 5.31 on Pyruvate kinase PKM [2], 5.45 in the data set on HCT-116 and 5.89 in the data set on HeLa.
As to `CCN(CC)C(=S)SCC1=C(C)C(=O)c2ccccc2C1=O`, the pIC50 in the data set on NCI-H1299 [1] is 6.05; on Pyruvate kinase PKM [2], 5.06; with HCT-116 it was 6.39; with HeLa it was 6.41; in the data set with BEAS-2B, 4.82; with NCI-H1299 [3], 5.80. In [4], the selectivity ratio is 17.
Turning to `CC1=C(CSC(=S)NCc2cccnc2)C(=O)c2ccccc2C1=O`, the negative logarithm of the IC50 (pIC50) with NCI-H1299 [1] is 5.97; on Pyruvate kinase PKM [2], less than 4.70; with HCT-116, 6.74; in the data set with HeLa, 6.42.
For `CC1=C(CSC(=S)NCc2ccncc2)C(=O)c2ccccc2C1=O`, in that order: 6.17, less than 4.70, 6.23 and 6.30.
Regarding `CC1=C(CSC(=S)N2CC(C)OC(C)C2)C(=O)c2ccccc2C1=O` (stereo not drawn), the pIC50 in the data set on NCI-H1299 [1] is 5.83; at Pyruvate kinase PKM [2] it was 4.93; in the data set with HCT-116 it was 5.96; in the data set with HeLa it was 6.06.
Consider `CC1=C(CSC(=S)NCc2ccccc2)C(=O)c2ccccc2C1=O`, for which the pIC50 was 5.32 in the data set on NCI-H1299 [1], 5.66 at Pyruvate kinase PKM [2], 5.76 with HCT-116 and 5.89 in the data set on HeLa.
Turning to `CC1=C(CSC(=S)NN2CCN(C)CC2)C(=O)c2ccccc2C1=O`, the negative-log IC50 (pIC50) in the data set on NCI-H1299 [1] is less than 4.70; at Pyruvate kinase PKM [2], less than 4.70; in the data set on HCT-116 it was 5.70; with HeLa it was 5.41.
Consider `CCCN(CCC)C(=S)SC1=C(C)C(=O)c2ccccc2C1=O`, for which the pIC50 in the data set on NCI-H1299 [1] was 4.81; on Pyruvate kinase PKM [2], 5.00; in the data set with HCT-116 it was 5.37; in the data set with HeLa, less than 4.70.
The like results for `CC1=C(CSC(=S)NCc2ccccn2)C(=O)c2ccccc2C1=O` were, in that order, 5.35, less than 4.70, 5.27 and 5.17.
As for `CC1=C(CSC(=S)N(CCO)CCO)C(=O)c2ccccc2C1=O`, the pIC50 in the data set on NCI-H1299 [1] was 5.71; at Pyruvate kinase PKM [2], less than 4.70; in the data set on HCT-116 it was 5.65; in the data set with HeLa, 5.32.
`CC1=C(CSC(=S)N2CCSC2)C(=O)c2ccccc2C1=O`: the pIC50 is 5.48 in the data set on NCI-H1299 [1], 5.28 at Pyruvate kinase PKM [2], 5.76 with HCT-116 and 5.71 in the data set with HeLa.
Consider `CCN(CC)CCNC(=S)SCC1=C(C)C(=O)c2ccccc2C1=O`, for which the pIC50 in the data set with NCI-H1299 [1] is 5.40; on Pyruvate kinase PKM [2] it was less than 4.70; with HCT-116 it was 5.47; with HeLa, 5.24.
As for `O=C1C=C(CSC(=S)N2CCCCC2)C(=O)c2ccccc21`, the pIC50 in the data set with NCI-H1299 [1] was 5.69; on Pyruvate kinase PKM [2], 5.76; in the data set on HCT-116 it was 5.63; with HeLa it was 6.04; with BEAS-2B, 4.71. Also, the selectivity ratio in data set [4] worked out at 9.4.
As to `CC1=C(CSC(=S)NN2CCCCC2)C(=O)c2ccccc2C1=O`, the pIC50 is 5.36 in the data set with NCI-H1299 [1], less than 4.70 on Pyruvate kinase PKM [2], 5.13 with HCT-116 and 4.98 with HeLa.
`O=C1C=C(CSC(=S)N2CCN(c3ccccc3)CC2)C(=O)c2ccccc21`: the pIC50 was 5.06 with NCI-H1299 [1]; 5.85 at Pyruvate kinase PKM [2]; 5.42 at Pyruvate kinase PKLR; less than 4.70 in the data set on HCT-116; less than 4.70 in the data set with HeLa; 5.20 at Pyruvate kinase PKM [6]. Moreover, the inhibition result at Pyruvate kinase PKM [2] was “Dose-dependent effect”. Further, the Ratio IC50 is 4.5 in the data set listed under Homo sapiens [5] and 2.7 in the data set filed under Homo sapiens [7].
Regarding `CNC(=S)SCC1=C(C)C(=O)c2ccccc2C1=O`, the pIC50 is 5.27 in the data set with NCI-H1299 [1], less than 4.70 on Pyruvate kinase PKM [2], 5.34 with HCT-116 and 5.08 in the data set on HeLa.
For `C=CCN(CC=C)C(=S)SCC1=C(C)C(=O)c2ccccc2C1=O`, in that order: 5.49, 4.85, 5.66 and 5.94.
With `CCCCN(CCCC)C(=S)SCC1=C(C)C(=O)c2ccccc2C1=O`, the pIC50 was 5.19 in the data set with NCI-H1299 [1], 5.34 on Pyruvate kinase PKM [2], 4.96 in the data set on HCT-116 and 4.73 with HeLa.
The like results for `CCCN(CCC)C(=S)SCc1cc(OC)c2ccccc2c1OC` were, in that order, less than 4.70, 4.81, less than 4.70 and less than 4.70.
As to `CC(=O)N1CCN(C(=S)SCC2=C(C)C(=O)c3ccccc3C2=O)CC1`, the pIC50 is 5.33 in the data set with NCI-H1299 [1], less than 4.70 on Pyruvate kinase PKM [2], 5.68 with HCT-116 and 5.45 in the data set with HeLa.
With `CC1=C(SC(=S)N2CCOCC2)C(=O)c2ccccc2C1=O`, the pIC50 is 5.49 in the data set on NCI-H1299 [1], 5.07 at Pyruvate kinase PKM [2], 5.64 in the data set with HCT-116 and 5.67 with HeLa.
As to `CC1=C(CSC(=S)N(C)C2CCCCC2)C(=O)c2ccccc2C1=O`, the negative logarithm of the IC50 (pIC50) is 4.95 with NCI-H1299 [1], 5.29 at Pyruvate kinase PKM [2], 4.97 in the data set with HCT-116 and 4.87 with HeLa.
Turning to `CC1=C(CSC(=S)N2CCN(C)CC2)C(=O)c2ccccc2C1=O`, the pIC50 in the data set on NCI-H1299 [1] is 5.61; on Pyruvate kinase PKM [2], 4.85; with HCT-116, 5.55; in the data set with HeLa, 5.80.
In the case of `CCN(CC)C(=S)SCC1=CC(=O)c2ccccc2C1=O`, the negative-log IC50 (pIC50) with NCI-H1299 [1] is 5.72; at Pyruvate kinase PKM [2] it was 5.59; in the data set with HCT-116 it was 5.74; in the data set on HeLa, 6.29.
For `CC1=C(CSC(=S)N2CCOCC2)C(=O)c2ccccc2C1=O`, in that order: 5.91, 4.82, 6.10 and 6.02.
Regarding `CC(C)=CC[C@@H](O)C1=CC(=O)c2c(O)ccc(O)c2C1=O` [SHIKONIN], the pIC50 was 5.73 in the data set with NCI-H1299 [1], 5.74 in the data set on HCT-116, 5.61 with HeLa and 5.27 in the data set on BEAS-2B. Also, the Ratio IC50 in the data set listed under Homo sapiens [5] amounted to 1.5; in the data set filed under Homo sapiens [7] it was 4.5. In [4], the selectivity ratio is 2.9.
In the case of `CC1=C(CSC(=S)N2CCSCC2)C(=O)c2ccccc2C1=O`, the pIC50 is 5.92 with NCI-H1299 [1]; 5.23 at Pyruvate kinase PKM [2]; 6.05 with HCT-116; 6.49 with HeLa; 4.98 in the data set with BEAS-2B. Moreover, the selectivity ratio in [4] was found to be 8.6.
Regarding `CCCN(CCC)C(=S)SCC1=C(C)C(=O)c2ccccc2C1=O`, the pIC50 in the data set on NCI-H1299 [1] was 5.37; on Pyruvate kinase PKM [2], 5.17; with HCT-116 it was 5.22; with HeLa, 4.92.
For `O=C1C=C(CSC(=S)N2CCOCC2)C(=O)c2ccccc21`, in that order: 5.24, 5.37, 5.43 and 5.62.
The like results for `CC1=C(CSC(=S)N2CCCC2)C(=O)c2ccccc2C1=O` were, in that order, 5.79, 4.70, 5.84 and 6.06.
On to `CC(=O)N1CCN(C(=S)SC2=C(C)C(=O)c3ccccc3C2=O)CC1`, for which the pIC50 with NCI-H1299 [1] is 5.18; on Pyruvate kinase PKM [2], less than 4.70; in the data set with HCT-116 it was 5.31; with HeLa, 4.97.
For `CC1=C(CSC(=S)N2CCN(C(C)C)CC2)C(=O)c2ccccc2C1=O`, in that order: 5.39, less than 4.70, 5.71 and 5.66.
